Test results taken from ChEMBL document CHEMBL1129943, “5-aminocoumarans: dual inhibitors of lipid peroxidation and dopamine release with protective effects against central nervous system trauma and ischemia” (J Med Chem, 1997).

Columns and labels:
Assay type in all cases: functional
[1] = test system: Mus musculus; test: Percentage increase of locomotor activity in mice at dose of 0.1 mg/kg dihydrochloride (10 mice were used)
Procedure, shortened: (§1)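 Male ICR mice, 5 weeks, 25–35 g, acclimated 90 min. (S)- or (R)-dihydrochloride given ip in 5% gum arabic. Methamphetamine 1 mg/kg ip in saline given 30 min later. Locomotor activity recorded afterwards and expressed relative to saline–methamphetamine controls; two-tailed Student's t-test.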

[2] = test system: Mus musculus; test: Percentage increase of locomotor activity in mice at dose of 1 mg/kg dihydrochloride (9 mice were used)
[3] = test system: Mus musculus; test: Locomotor activity was measured for 1 hour after administration of 1 mg/kg apomorphine in mice (11 mice were used)
Procedure, shortened: (§2)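 Male ICR mice, 5 weeks. Dihydrochloride given ip 30 min before apomorphine 1 mg/kg sc, the hypermotility inducer used in place of methamphetamine. Spontaneous motor activity monitored afterwards; two-tailed Student's t-test.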

[4] = test system: Mus musculus; test: Locomotor activity was measured for 1 hour after administration of 0.1 mg/kg dihydrochloride in mice (10 mice were used); procedure, shortened: as §1
[5] = species on record: Mus musculus; test: Peroral dose required to reduce by 50% the score of excitatory behavior induced by intrathecal injection of ferrous chloride in mice; details: central, read-out: ID50 (the source's name)
Procedure, shortened: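 Male Slc:ICR mice, 5 weeks old, 10 per dose. Compound given orally 30 min before intrathecal 5 μL of 50 mM FeCl2 in saline (between L6 and S1). Vehicle was water, or 0.5% gum arabic suspension. Behaviour scored 0–5 (biting to death) from 15 min to 1 h. ID50 from three or four doses, relative to vehicle score.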

[6] = test system: Mus musculus; test: Percentage increase of locomotor activity in mice at dose of 0.3 mg/kg dihydrochloride (9 mice were used); procedure, shortened: as §1
[7] = test system: Mus musculus; test: Percentage increase of locomotor activity in mice at dose of 1 mg/kg apomorphine (11 mice were used); procedure, shortened: as §2
[8] = test system: Mus musculus; test: Locomotor activity was measured for 1 hour after administration of 1 mg/kg dihydrochloride in mice (9 mice were used); procedure, shortened: as §1
[9] = test system: Mus musculus; test: Locomotor activity was measured for 1 hour after administration of 0.3 mg/kg dihydrochloride in mice (9 mice were used); procedure, shortened: as §1
[10] = species on record: Mus musculus; test: Percentage increase of locomotor activity in mice
[11] = test system: Mus musculus; test: Locomotor activity was measured in mice after 1 hour administration of methamphetamine; parameters: unit not given here
[12] = species on record: Rattus norvegicus; test: Concentration required to reduce by 50% the amount of lipid peroxide formed in rat liver microsomes
Procedure, shortened: (§3)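 Rat liver microsomes (S-9), 0.3 mg protein in 40 mM Tris-malate pH 7.4. Peroxidation started with a 1:1 mix of FeCl2 (0.25 mM) and NADPH (3 mM), then 1 h at 37 °C. Compound in DMSO added before incubation, tested up to 1 μM final. Thiobarbituric acid method read-out. Activity relative to DMSO vehicle; IC50 from four concentrations by nonlinear regression, otherwise % inhibition at 1 μM.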

[13] = test system: Mus musculus; test: Percentage increase of locomotor activity in mice at a dose of 1 mg/kg dihydrochloride (15 mice were used); procedure, shortened: as §1
[14] = test system: Mus musculus; test: Locomotor activity was measured for 1 hour after administration of 3 mg/kg of dihydrchloride in mice (13 mice were used); procedure, shortened: as §1
[15] = test system: Mus musculus; test: Percentage increase of locomotor activity in mice at a dose of 3 mg/kg dihydrochloride (13 mice were used); procedure, shortened: as §1
[16] = test system: Mus musculus; test: Locomotor activity was measured for 1 hour after administration of 10 mg/kg of dihydrchloride in mice (16 mice were used); procedure, shortened: as §1
[17] = test system: Mus musculus; test: Percentage increase of locomotor activity in mice at a dose of 10 mg/kg dihydrochloride (16 mice were used); procedure, shortened: as §1
[18] = test system: Mus musculus; test: Locomotor activity was measured for 1 hour after administration of 1 mg/kg of dihydrchloride in mice (15 mice were used); procedure, shortened: as §1
[19] = species on record: Rattus norvegicus; test: Inhibition of lipid peroxidation by rat liver microsomes; parameters: concentration or dose not given beside the values; details: dose or concentration not given here; procedure, shortened: as §3

With Cc1c(C)c2c(c(C)c1N)C[C@@](C)(CN1CCC(c3ccccc3)CC1)O2 the Increase [1] was 113.2%, the Increase [2] was 35.1% and the Locomotor activity [3] was 841. The Locomotor activity [4] was 2103, the ED50 [5] was 10.8 mg/kg and the Increase [6] was 54.4%. For the same compound, the Increase [7] was 124.5%, the Locomotor activity [8] was 773 and the Locomotor activity [9] was 1102.
CCCSCC1(C)Cc2c(C)c(N)c(C)c(C)c2O1 (centres undefined) gave an Increase [10] of 56.4%, a Locomotor activity [11] of 1540 and an IC50 [12] of 280 nM. For the same compound, the ED50 [5] was 24.6 mg/kg.
Compound Cc1c(C)c2c(c(C)c1N)C[C@](C)(CN1CCC(c3ccccc3)CC1)O2 has an Increase [13] of 129%, a Locomotor activity [14] of 1852 and an ED50 [5] of 11.6 mg/kg. For the same compound, the Increase [15] was 169%, the Locomotor activity [16] was 889 and the Increase [17] was 67.7%. For the same compound, the Locomotor activity [18] was 1472.
Cc1c(C)c2c(c(C)c1N)CC(C)(CSc1nc3ccccc3s1)O2 (centres undefined) showed an Increase [10] of 45.3%, a Locomotor activity [11] of 1391 and an IC50 [12] of 70 nM. For the same compound, the ED50 [5] was 33.7 mg/kg.
Cc1c(C)c2c(c(C)c1N)CC(C)(CSc1nccn1C)O2 (centres undefined) showed an Increase [10] of 104.2%, a Locomotor activity [11] of 2228 and an ED50 [5] of 37.1 mg/kg. The inhibition [19] was 11%.
Cc1c(C)c2c(c(C)c1N)CC(C)(CBr)O2 (centres undefined) showed an Increase [10] of 34.5%, a Locomotor activity [11] of 1115 and an IC50 [12] of 300 nM. For the same compound, the ED50 [5] was 16 mg/kg.
For Cc1c(C)c2c(c(C)c1N)CC(C)(CN1CCN(c3ccccc3)CC1)O2 (centres undefined), the Increase [10] was 47.3%, the Locomotor activity [11] was 1484 and the IC50 [12] was 70 nM. For the same compound, the ED50 [5] was 13.1 mg/kg.
COCC1(C)Cc2c(C)c(N)c(C)c(C)c2O1 (centres undefined) showed an Increase [10] of 76.7%, a Locomotor activity [11] of 1934 and an IC50 [12] of 300 nM. The ED50 [5] was 20.1 mg/kg.
Cc1c(C)c2c(c(C)c1N)CC(C)(CN1CCCCC1)O2 (centres undefined) showed an Increase [10] of 93.7%, a Locomotor activity [11] of 2960 and an ED50 [5] of 11.7 mg/kg. For the same compound, the inhibition [19] was 18%.
For Cc1c(C)c2c(c(C)c1N)CC(C)(C)O2, the Increase [10] was 31.5%, the Locomotor activity [11] was <509 and the IC50 [12] was 760 nM. It also gave an ED50 [5] of 7.8 mg/kg.
Cc1c(C)c2c(c(C)c1N)C(c1cccnc1)C(C)(C)O2 (centres undefined) gave an Increase [10] of 52.1%, a Locomotor activity [11] of 1488 and an ED50 [5] of 32.1 mg/kg. For the same compound, the inhibition [19] was 22%.
Cc1c(C)c2c(c(C)c1N)CC(C)(CSc1ccc(F)cc1)O2 (centres undefined) showed an Increase [10] of 61.8%, a Locomotor activity [11] of 1625 and an IC50 [12] of 220 nM. It also gave an ED50 [5] of 17.9 mg/kg.
Cc1c(C)c2c(c(C)c1N)CC(C)(Cn1ccnc1)O2 (centres undefined) showed an Increase [10] of 155.1%, a Locomotor activity [11] of 3950 and an ED50 [5] of 25 mg/kg. The inhibition [19] was 6%.
Work on Cc1c(C)c2c(c(C)c1N)CC(C)(CN1CCOCC1)O2 (centres undefined) yielded an Increase [10] of 103.1%, a Locomotor activity [11] of 3209 and an IC50 [12] of 410 nM. The ED50 [5] was 19.2 mg/kg.
